Experimental data published in the EternaBench riboswitch data.

System: MS2 coat protein
Assay: apparent Kd, MS2 coat protein; higher = weaker binding; RNA-MaP array; FMN 200 µM where present
Procedure, shortened: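 Designs on Illumina sequencing-chip clusters, transcribed by stalled E. coli RNA polymerase, were exposed to SNAP-549-labelled MS2 coat protein in doubling steps from 0.7 or 1.5 nM up to 3 µM, without and then with constant ligand. The buffer held 100 mM Tris-HCl pH 7.5, 80 mM KCl, 4 mM MgCl2, BSA, DTT, yeast tRNA and Tween-20. Apparent Kd values are medians of filtered per-cluster binding-curve fits to green signal normalised to red-channel RNA signal and control-cluster median Fmax.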

[1] = designed as: ON switch for flavin mononucleotide, no ligand
[2] = ligand present: flavin mononucleotide, designed as: ON switch for flavin mononucleotide
[3] = designed as: OFF switch for flavin mononucleotide, no ligand
[4] = ligand present: flavin mononucleotide, designed as: OFF switch for flavin mononucleotide

## GUGAACAUGAGGAUCACCCAUGUAGCUCACUGCCAGUGGCUACAGGAUAUAGCACUCCGAAGGUGCUAGAAGGGUGGCCUAGAA
[1]
  apparent Kd: 92.8 nM
[2]
  apparent Kd: 22.1 nM

## GUGAAGGUAGGAUAUACGAUAAUAUAGGGUAGAUAUAUAACACAUGAGGAUCACCCAUGUAGAAGGACCAAGUG
[3]
  apparent Kd: 46.3 nM
[4]
  apparent Kd: 110 nM

## GUGACGAAUGUAGGAUAUGCUGAGGAAUACUCAGCAGAAGGACAUGAGGAUCACCCAUGUAAUCCUAAUAAUAAAUAACGUCAC
[3]
  apparent Kd: 13 nM
[4]
  apparent Kd: 18.3 nM

## GUGAGGUCAGGAUAUGCAUGGCGGGACUUGCGUCGUGGCGUGGAGAAGGGACAUGAGGAUCACCCAUGUGGAGG
[3]
  apparent Kd: 115 nM
[4]
  apparent Kd: 95 nM

## GUGAGUGAUAGAGGAUAUAUAGAGAGAGAGAGAAUAGAAGGCUAAACAUACAUGAACAUGAGGAUCACCCAUGUCACCCAUGUU
[1]
  apparent Kd: 37.6 nM
[2]
  apparent Kd: 42.2 nM

## GUGCAGGUAGGAUAUCCACCGGCAAACAUGAGGAUCACCCAUGUGACGCUCCCUUGUCUUGGAGAAGGGCCGGCAU
[3]
  apparent Kd: 33.1 nM
[4]
  apparent Kd: 27.5 nM

## GUGCAUACGUGAGGAUAUGUAUUAGCUCGUGGUACAGAAGGCAUGUCUGAUGACAUGAGGAUCACCCAUGUUGGCACAGUGCGC
[1]
  apparent Kd: 48.2 nM
[2]
  apparent Kd: 27.6 nM

## GUGCGGUAGGAGAAGGACGGAGGCUUCUUUACAUACAUGAGGAUCACCCAUGUAGGAUAUCCUACCUCACGCGGCCUCCUUCUG
[3]
  apparent Kd: 5.4 nM
[4]
  apparent Kd: 5.5 nM

## GUGCGGUAGGAGAAGGACGGAGGCUUCUUUUCAUACAUGAGGAUCACCCAUGUAGGAUAUCCUACCUCACGCGGCCUACUACUG
[3]
  apparent Kd: 8.36 nM
[4]
  apparent Kd: 7.7 nM

## GUGCGGUCAGGAUAUGCAUGGCGGGACUUGCGUCGUGGCGUGGAGAAGGGACAUGAGGAUCACCCAUGUGGAGU
[3]
  apparent Kd: 76.6 nM
[4]
  apparent Kd: 45.3 nM

## GUGCGUGGCUAGGAUAUUGAGGAGUUUAGUCAGCGAGAAGGAGCCACAUGAGGAUCACCCAUGUGGUGAAGCUC
[3]
  apparent Kd: 18.6 nM
[4]
  apparent Kd: 68.6 nM

## GUGCUCGUGUGAGGAUAUGCCGCCGUUUCGGCUGCAGAAGGUGCUACGUUACAUGAGGAUCACCCAUGUCUCUGUUGUUUCGUG
[1]
  apparent Kd: 21 nM
[2]
  apparent Kd: 21.4 nM

## GUGCUUGUCGAAGGAUAUGGUUACAUGAGGAUCACCCAUGUUAUGCUUGGUUACUUGUUUAGUUUCCAGAAGGUCGAUUAGUUG
[3]
  apparent Kd: 53.4 nM
[4]
  apparent Kd: 163 nM

## GUGGCCCAGGCACAGGAUAUGUUUCUCGUAACAUGAGGAUCACCCAUGUGCCUAUGAGAUUUUUUGCAGAAGGGUGCACGCCACG
[1]
  apparent Kd: 229 nM
[2]
  apparent Kd: 18.1 nM

## GUGGCUUAUGAGAAGGCGAUCAUGAAACAUGAUCGAGGAUAUCAUGUAAACAUGAGGAUCACCCAUGUAUGGGUAUUAUGCUAC
[1]
  apparent Kd: 291 nM
[2]
  apparent Kd: 53.9 nM

## GUGGGAAUCACAGGAUAUACAUGCGCCGCUUCGUUCUACAUGAGGAUCACCCAUGUGUGGUCCGUGUAGAAGGGUGUUUGUUAC
[1]
  apparent Kd: 31 nM
[2]
  apparent Kd: 10.8 nM

## GUGGUCAGACAUGAGGAUCACCCAUGUGGAAUAAAUAAGGAACAGGAUAUCUAAUAUAGGAUAUAAGAGAAGGGUUGGUUGGUG
[1]
  apparent Kd: 81.7 nM
[2]
  apparent Kd: 93.6 nM

## GUGGUGCAUAUACGUGGAUGUACAUGAGGAUCACCCAUGUAAGAGGAUAUGCGGAUACUAGCUCAGCAGAAGGCUUACAAAUAA
[3]
  apparent Kd: 16.1 nM
[4]
  apparent Kd: 73.8 nM

## GUGGUGCAUAUACGUGGAUGUACAUGAGGAUCACCCAUGUAAGAGGAUAUGCGGAUACUAGCUCAGCAGAAGGCUUACAAAUGC
[3]
  apparent Kd: 9.75 nM
[4]
  apparent Kd: 27.5 nM

## GUGUACAGAGGAUAUACGGGAGCAUGGAAACAUGCAACCUCACAUGAGGAUCACCCAUGUAGAAGGCUGUACAC
[3]
  apparent Kd: 162 nM
[4]
  apparent Kd: 243 nM

## GUGUACAGAGGAUAUACUUAUGGAGUCACGAAAGUGGCUUCACAUGAGGAUCACCCAUGUAGAAGGCUGUACAC
[3]
  apparent Kd: 28.1 nM
[4]
  apparent Kd: 31.1 nM

## GUGUACAGAGGAUAUAUAUGAGCAUGGAAACAUGCAUCUUCACAUGAGGAUCACCCAUGUAGAAGGCUGUACAC
[3]
  apparent Kd: 15.7 nM
[4]
  apparent Kd: 49.2 nM

## GUGUACGUAGGAUAUGCUGGAAUCUAGCGAAGCUAGGUUCCACAUGAGGAUCACCCAUGUAGAAGGGCGUACAC
[3]
  apparent Kd: 182 nM
[4]
  apparent Kd: 47.1 nM

## GUGUAGAUAGGAUAUGCAUAGAGCUUACGAAAGUAGGCUCUACAUGAGGAUCACCCAUGUAGAAGGGUCUACAC
[3]
  apparent Kd: 27.9 nM
[4]
  apparent Kd: 21.2 nM

## GUGUAGUCAGGAUAUACAUAGGAAGAUAAUAUAAUAUAAGUACAUGAGGAUCACCCAUGUAGAAGGGACAGUGU
[3]
  apparent Kd: 38.5 nM
[4]
  apparent Kd: 53.8 nM

## GUGUGAUUAAGAGGAUAUAUACAACAUGAGGAUCACCCAUGUACCCGUGUAGUAGAAGGUUUGUUUUUAUAUAAUAUUAUAAUU
[1]
  apparent Kd: 29.9 nM
[2]
  apparent Kd: 24.8 nM

## GUUAAGGUAGGAUAUACGAUAAUAUAGGGUAGAUAUAUAACACAUGAGGAUCACCCAUGUAGAAGGACCAAUUG
[3]
  apparent Kd: 30.2 nM
[4]
  apparent Kd: 85.7 nM

## GUUACAUGAGGAUCACCCAUGUAUGUGUGGGAGUAAGUGUCUUAGGAUAUCUAUCAUUGAAUUUAAGAGAAGGAAGAUUGUUGU
[1]
  apparent Kd: 113 nM
[2]
  apparent Kd: 126 nM

## GUUACAUGAGGAUCACCCAUGUAUGUGUGGGAGUAAGUGUCUUAGGAUAUCUAUUAUUUAAUUUAAGAGAAGGAAGAUUGUUGU
[1]
  apparent Kd: 118 nM
[2]
  apparent Kd: 133 nM

## GUUAGACAUGAGGAUCACCCAUGUGAGGAUAUGAUGCGAUCGUGCUGACAUGAUCGCAUCAGAAGGCACAUAUG
[3]
  apparent Kd: 133 nM
[4]
  apparent Kd: 190 nM

## GUUAGACAUGAGGAUCACCCAUGUGAGGAUAUGAUGUGAAUAAAUAAUUAAUUAAGUAUCAGAAGGCACAUAUG
[3]
  apparent Kd: 129 nM
[4]
  apparent Kd: 149 nM

## GUUAGUUAAGGAUAUACAGGGAGCUGCGGCGUCUCGCCGCAACAUGAGGAUCACCCAUGUAGAAGGUAGCCGUU
[3]
  apparent Kd: 76.4 nM
[4]
  apparent Kd: 121 nM

## GUUCUGUUAGGAUAUUGGAAAUCCGUAGCUGUGGCGCGCUUCAAGAAGGAACAUGAGGAUCACCCAUGUGAAAU
[3]
  apparent Kd: 25 nM
[4]
  apparent Kd: 25.4 nM

## GUUGAAGUCACAGGAUAUACGUCGUCUGUUGCCGUAGAAGGGUGAACUCAGCCUGACCGUGACAUGAGGAUCACCCAUGUGACC
[1]
  apparent Kd: 15.3 nM
[2]
  apparent Kd: 19.6 nM

## GUUGGGUUUUUUUUUGGACGUUCAACAUGAGGAUCACCCAUGUAGGAUAUCGUUUGUUUUUUUUACGAGAAGGGCGUAUUUUUU
[3]
  apparent Kd: 9.65 nM
[4]
  apparent Kd: 8.01 nM

## GUUGUGUAUGUAGGAUAUGCGAAGCAAAGCUUCGCAGAAGGACAUGAGGAUCACCCAUGUAUUGCGGUCUGCGUUCAGAUCGCU
[3]
  apparent Kd: 43.5 nM
[4]
  apparent Kd: 181 nM

## GUUGUGUCAGGAUAUACGUUUGUUUUUUUUUUUGUUGUUUAGUAGAAGGGACAUGAGGAUCACCCAUGUUUGUU
[3]
  apparent Kd: 25.7 nM
[4]
  apparent Kd: 28.2 nM

## GUUGUUUCUGAGGAUAUUAUUUUAUUCGAUUGAUAAGAAGGCAGUACAUGAGGAUCACCCAUGUGGGUAGUUUG
[3]
  apparent Kd: 94.2 nM
[4]
  apparent Kd: 172 nM

## GUUUCACAUGAGGAUCACCCAUGUGAGGAUAUAGAUUUGUUAGUGGUGAUUGGUGGAUUUAGAAGGCGCGUGAU
[3]
  apparent Kd: 81.3 nM
[4]
  apparent Kd: 66.2 nM

## GUUUCACAUGAGGAUCACCCAUGUGAGGAUAUGGUUUCGCUGGCCGUAGCCAGUGGAACCAGAAGGCGCAUGAU
[3]
  apparent Kd: 36.5 nM
[4]
  apparent Kd: 41.3 nM

## GUUUCUAUAAGUUAUAUUUAACAGUCAGAAGGUGAUACUACGACAUGAGGAUCACCCAUGUAAUUCAAGGAUAUGAACUUAAUC
[1]
  apparent Kd: 1570 nM
[2]
  apparent Kd: 999 nM

## GUUUGUUAUUAGAAGGUGCCGGCGAGAGCCGCAACAUGAGGAUCACCCAUGUGUCGGUGACGACGCAAGGAUAUGGUGGUGGAU
[1]
  apparent Kd: 308 nM
[2]
  apparent Kd: 140 nM

## GUUUUCGCAUGAGGAUAUGCUCGCAAUUCAAGAGCAGAAGGUAUGUCUAUAGACAUGAGGAUCACCCAUGUAUUUAUCAUUGAA
[1]
  apparent Kd: 218 nM
[2]
  apparent Kd: 58.7 nM

## GUUUUGAUAGGAUAUACAUGAGGAUCACCCAUGUCCCACCGGUUACCUAUGACCAUAUGUAGAAGGAUCGUUUG
[3]
  apparent Kd: 51.7 nM
[4]
  apparent Kd: 78.9 nM

## GUUUUGGGAGGAUAUGCGUGGAUUAUUUUCGUAUGUUGUUUACAUGAGGAUCACCCAUGUAGAAGGUCUAGAGC
[3]
  apparent Kd: 39.7 nM
[4]
  apparent Kd: 133 nM

## UAAAAACAUGAGGAUCACCCAUGUGAAAAUAUGGGAGGAUAUACAAAGACGAGAGUCAAAGUAGAAGGCCUAAAAU
[1]
  apparent Kd: 73.5 nM
[2]
  apparent Kd: 24.5 nM

## UAAAAUAGUGUGAGGAUAUGCUGGUCCUUGGAUCAGCAGAAGGCACAUGAGGAUCACCCAUGUAGUUAAUUUUA
[3]
  apparent Kd: 40.5 nM
[4]
  apparent Kd: 218 nM

## UAAAUUAACAAGAAGGCUAACAUGAGGAUCACCCAUGUUGUACAUGGAUAUAGAGGAUAUUGCUAAUAAUUUUUUAUCAUAAUU
[3]
  apparent Kd: 20.8 nM
[4]
  apparent Kd: 17.6 nM

## UAAGACUAGCAUUGGUAUCUCCACAUGAGGAUCACCCAUGUCUAGGAUAUGAGCAGCAAAGCUGCUUAGAAGGAGACGCUAGUC
[3]
  apparent Kd: 8.47 nM
[4]
  apparent Kd: 12.6 nM

## UAAGACUAGCAUUGGUAUCUCCACAUGAGGAUCACCCAUGUUUAGGAUAUGAGCAGCAAAGCUGCUUAGAAGGAGACGCUAGUC
[3]
  apparent Kd: 7.26 nM
[4]
  apparent Kd: 7.21 nM

## UAAGGACAUGAGGAUCACCCAUGUGAGGAUAUGCUCUACGAACGUUUAUUUAUGAGAAGCAGAAGGCACAUUUU
[3]
  apparent Kd: 99.8 nM
[4]
  apparent Kd: 156 nM

## UAAUAAAACGAUCGGCGAUCCAAACAUGAGGAUCACCCAUGUAGAAGGGACUCUACAAAGUAGAGUCAGGAUAUACGAGAUCGA
[3]
  apparent Kd: 11.9 nM
[4]
  apparent Kd: 208 nM

## UAAUAAAACGAUCGGCGGUCCAUACAUGAGGAUCACCCAUGUAGAAGGGACUCUACAAAGUAGAGUCAGGAUAUACAAGAUCGA
[3]
  apparent Kd: 8.19 nM
[4]
  apparent Kd: 108 nM

## UACAAUCUAUCUGAGGAUAUCAUGAUUAUAACAUGAGGAUCACCCAUGUGCAGGAAAACUGCAUAUGAGAAGGCAGAUAGAUUGU
[1]
  apparent Kd: 611 nM
[2]
  apparent Kd: 98 nM

## UACACUACUGAGAAGGGAUACAUAUAAUUUUAGUCAGGAUAUCGAUACAGUGCAGCAUGAGGACAUGAGGAUCACCCAUGUAUU
[1]
  apparent Kd: 22.3 nM
[2]
  apparent Kd: 14.6 nM

## UACAGACAUGAGGAUCACCCAUGUAAGGAUAUCGGUACCGAUGGUAUAAUCUACUCGGCGAGAAGGUACAGUGU
[3]
  apparent Kd: 23.1 nM
[4]
  apparent Kd: 26.7 nM
